Values joined by “and” are separate entries in the source; they are usually repeats but may differ in a detail not shown here. Equal values may be shown once.
Columns and labels:
[1] = tested on: Canis familiaris; experiment: Area under curve at a peroral dose of 3 mg/kg in dog; format: ADME, organism-based, Canis lupus familiaris; parameters: dose 3 mg/kg, route oral; conditions: in vivo, po
Method in brief: (§1)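 Each compound dosed once intravenously at 1 mg/kg and orally at 3 mg/kg. Exposure read as plasma area under the concentration-time curve, reported in µmol min/L.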

[2] = tested on: Rattus norvegicus; experiment: Area under curve at a peroral dose of 3 mg/kg in rat; format: ADME, organism-based; parameters: dose 3 mg/kg, route oral; conditions: in vivo, po; method in brief: as §1
[3] = tested on: Canis familiaris; experiment: Area under curve at an iv dose of 1 mg/kg in dog; format: ADME, organism-based, Canis lupus familiaris; parameters: dose 1 mg/kg, route intravenous; conditions: in vivo; method in brief: as §1
[4] = tested on: Rattus norvegicus; experiment: Area under curve at an iv dose of 1 mg/kg in rat; format: ADME, organism-based; parameters: dose 1 mg/kg, route intravenous; conditions: in vivo; method in brief: as §1
[5] = Plasma half life in dog; format: ADME, organism-based, Canis lupus familiaris
[6] = Plasma half life in rat; format: ADME, organism-based
[7] = Bioavailability in dog(iv: 1 mg/kg); format: ADME, organism-based, Canis lupus familiaris; conditions: in vivo
[8] = Bioavailability in rat; format: ADME, organism-based; conditions: in vivo
[9] = molecular target: T1, Alpha-1D adrenergic receptor (Homo sapiens, UniProt P25100); experiment: Binding affinity against Alpha-1D adrenergic receptor (recombinant human receptor) using [3H]-prazosin.
T1 sequence (P25100 whole entry): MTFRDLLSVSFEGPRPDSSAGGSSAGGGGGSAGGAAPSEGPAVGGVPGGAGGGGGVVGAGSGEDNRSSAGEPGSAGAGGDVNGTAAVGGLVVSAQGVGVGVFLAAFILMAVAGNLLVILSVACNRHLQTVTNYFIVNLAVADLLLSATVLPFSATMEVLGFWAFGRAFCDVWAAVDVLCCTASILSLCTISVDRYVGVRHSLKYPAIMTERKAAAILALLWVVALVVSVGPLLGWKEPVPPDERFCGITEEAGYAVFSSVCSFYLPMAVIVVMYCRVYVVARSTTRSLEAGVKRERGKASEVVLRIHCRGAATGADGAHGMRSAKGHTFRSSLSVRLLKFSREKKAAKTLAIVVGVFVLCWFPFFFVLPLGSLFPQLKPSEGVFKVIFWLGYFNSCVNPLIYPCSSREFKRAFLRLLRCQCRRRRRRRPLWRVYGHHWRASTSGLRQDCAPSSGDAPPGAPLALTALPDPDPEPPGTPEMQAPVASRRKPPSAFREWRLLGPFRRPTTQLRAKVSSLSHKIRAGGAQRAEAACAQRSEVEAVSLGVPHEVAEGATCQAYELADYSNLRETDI

[10] = molecular target: T2, Alpha-1B adrenergic receptor (Homo sapiens, UniProt P35368); experiment: Binding affinity against Alpha-1B adrenergic receptor (recombinant human receptor) using [3H]prazosin.
T2 sequence (P35368 whole entry): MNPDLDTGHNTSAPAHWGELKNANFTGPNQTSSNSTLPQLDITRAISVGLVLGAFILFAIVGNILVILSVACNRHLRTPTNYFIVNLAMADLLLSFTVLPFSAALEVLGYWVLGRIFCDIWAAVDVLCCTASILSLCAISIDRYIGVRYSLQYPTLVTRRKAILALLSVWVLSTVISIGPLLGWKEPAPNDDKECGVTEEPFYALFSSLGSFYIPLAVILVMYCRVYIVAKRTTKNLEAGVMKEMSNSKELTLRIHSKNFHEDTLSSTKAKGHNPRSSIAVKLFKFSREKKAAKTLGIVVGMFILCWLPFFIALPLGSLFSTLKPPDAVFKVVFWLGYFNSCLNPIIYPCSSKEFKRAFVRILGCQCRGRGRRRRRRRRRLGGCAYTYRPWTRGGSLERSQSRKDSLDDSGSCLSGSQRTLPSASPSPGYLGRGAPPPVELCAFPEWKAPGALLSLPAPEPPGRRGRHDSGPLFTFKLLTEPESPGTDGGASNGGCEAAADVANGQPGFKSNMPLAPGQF

[11] = species on record: Rattus norvegicus; experiment: Antagonistic activity inhibiting phenylephrine induced contractions in isolated rat prostate.; format: functional, Prostate gland
[12] = molecular target: T3, Alpha-1A adrenergic receptor (Homo sapiens, UniProt P35348); experiment: Binding affinity against Alpha-1A adrenergic receptor (recombinant human receptor) using [3H]prazosin.
T3 sequence (P35348 whole entry): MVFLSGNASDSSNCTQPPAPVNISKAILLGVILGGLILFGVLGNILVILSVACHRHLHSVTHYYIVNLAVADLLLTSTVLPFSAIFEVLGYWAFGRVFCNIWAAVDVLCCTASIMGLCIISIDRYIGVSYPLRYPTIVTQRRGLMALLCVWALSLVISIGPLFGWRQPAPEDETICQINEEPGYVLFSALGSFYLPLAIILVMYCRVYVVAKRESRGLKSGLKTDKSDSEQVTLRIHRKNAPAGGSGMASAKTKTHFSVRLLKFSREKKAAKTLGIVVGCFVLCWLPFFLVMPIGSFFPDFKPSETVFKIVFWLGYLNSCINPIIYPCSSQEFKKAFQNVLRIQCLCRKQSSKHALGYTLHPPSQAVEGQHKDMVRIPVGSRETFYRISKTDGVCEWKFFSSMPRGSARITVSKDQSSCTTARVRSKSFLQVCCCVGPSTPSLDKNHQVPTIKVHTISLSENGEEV

[13] = Selectivity against alpha-1a receptor over alpha-2a,b,c adrenoceptors
Method in brief: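 Binding affinities (Ki, nM) measured at recombinant human α1a and α2a, α2b and α2c adrenoceptors; fold selectivity expressed as the ratio of α2 subtype Ki to α1a Ki.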

[14] = molecular target: T1, Alpha-1D adrenergic receptor; experiment: Binding affinity against isolated human aorta using [3H]- prazosin.; format: tissue-based
[15] = molecular target: T3, Alpha-1A adrenergic receptor; experiment: Binding affinity against isolated human prostate using [3H]- prazosin.; format: tissue-based, Prostate gland
[16] = molecular target: T4, Alpha-1A adrenergic receptor (Rattus norvegicus, UniProt P43140); experiment: Binding affinity against isolated rat prostate using [3H]- prazosin.; format: tissue-based, Prostate gland
T4 sequence (P43140 whole entry): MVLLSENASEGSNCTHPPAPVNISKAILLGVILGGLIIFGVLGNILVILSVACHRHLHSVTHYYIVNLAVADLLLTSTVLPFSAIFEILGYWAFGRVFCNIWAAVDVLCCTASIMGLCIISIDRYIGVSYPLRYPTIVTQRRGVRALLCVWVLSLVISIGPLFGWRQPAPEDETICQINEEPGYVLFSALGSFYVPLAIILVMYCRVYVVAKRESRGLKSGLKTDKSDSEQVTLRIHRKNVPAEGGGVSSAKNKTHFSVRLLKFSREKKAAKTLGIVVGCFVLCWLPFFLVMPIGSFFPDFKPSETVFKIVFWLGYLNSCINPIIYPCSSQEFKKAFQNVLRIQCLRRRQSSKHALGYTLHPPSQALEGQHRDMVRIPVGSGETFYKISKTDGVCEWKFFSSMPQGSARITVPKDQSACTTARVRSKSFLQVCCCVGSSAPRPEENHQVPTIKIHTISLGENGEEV

[17] = Bioavailability in dog; format: ADME, organism-based, Canis lupus familiaris; conditions: in vivo
[18] = Selectivity for alpha-1a receptor against rat L-type calcium channel by [3H]nitrendipine binding

Compound | Ki [9] | Ki [10] | Ki [12] | Fold selective [13] | further results
CNC(=O)C1=C(C)N=C(C)N(CCCCCN2CCC(C(=O)OC)(c3ccccc3)CC2)C1c1ccc(F)cc1F (centres undefined) | 1900 nM | 870 nM | 14 nM | < 80 | –
COC(=O)C1=C(C)N=C(C)N(CCC[C@@H](C)CN2CCN(c3ccccc3C(N)=O)CC2)C1c1ccc(F)c(F)c1 (single isomer, unassigned; (+)) | 1700 nM | 1500 nM | 20 nM | < 10 | –
COC(=O)C1=C(C)N=C(C)N(CCCCCN2CCC(C(=O)OC)(c3ccccc3)CC2)C1c1ccc(F)c(F)c1 (centres undefined) | 550 nM and 180 nM | 700 nM and 190 nM | – | – | –
COC(=O)C1=C(C)N=C(C)N(CCCCCN2CCC(C(=O)OC)(c3ccccc3)CC2)C1c1ccc(F)cc1F (centres undefined) | 700 nM | 160 nM | 0.5 nM | > 1000 | –
COC(=O)C1=C(C)N=C(C)N(CCCCN2CCC(C(=O)OC)(c3ccccc3)CC2)C1c1ccc(F)c(F)c1 (centres undefined) | 610 nM | 440 nM | 3.6 nM | < 80 | –
COC(=O)C1=C(C)N=C(C)N(Cc2cccc(CN3CCC(C(=O)OC)(c4ccccc4)CC3)c2)C1c1ccc(F)c(F)c1 (centres undefined) | 570 nM | 320 nM | 6.8 nM | > 130 | –
COC(=O)C1(c2ccccc2)CCN(CCCCCN2C(C)=NC(C)=C(C(N)=O)C2c2ccc(F)cc2F)CC1 (centres undefined) | 690 nM | 410 nM | 4.2 nM | < 10 | –
COC(=O)C1=C(C)NC(=O)N(CCCCCN2CCC(C(=O)OC)(c3ccccc3)CC2)C1c1ccc(F)c(F)c1 (centres undefined) | – | – | – | > 1000 | –
COC(=O)C1=C(C)N=C(C)N(CCC[C@H](C)CN2CCN(c3ccccc3C(N)=O)CC2)C1c1ccc(F)c(F)c1 (some centres undefined) | 1700 nM | 810 nM | 3.5 nM | < 100 | –
COC(=O)C1=C(C)N=C(C)N(CCC[C@H](C)CN2CCC(C(=O)OC)(c3ccccc3)CC2)C1c1ccc(F)c(F)c1 (single isomer, unassigned; (+)) | 910 nM | 430 nM | 1.6 nM | < 50 | –

Further lines, with some results ahead:

Ki [9] | Ki [10] | Ki [12] | Fold selective [13] | Compound | further results
440 nM | 250 nM | 0.1 nM | – | COC(=O)C1=C(C)N=C(C)N(CCCCCN2CCC(c3ccc(C)cc3)(c3ccccc3C)CC2)C1c1ccc(F)c(F)c1 (centres undefined) | AUC [1]: 8 uM min l-1; AUC [2]: 21 uM min l-1; AUC [3]: 11 uM min l-1; AUC [4]: 35 uM min l-1; half-life [5]: 0.5 h; half-life [6]: 4.7 h; bioavailability [7]: 8%; bioavailability [8]: 17%; Kb [11]: 27 nM
220 nM | 93 nM | 0.4 nM | > 300 | COC(=O)C1=C(C)N=C(C)N(CCCCCN2CCC(c3ccccc3)CC2)C1c1ccc(F)c(F)c1 (centres undefined) | –
1600 nM | 1700 nM | 22 nM | < 10 | COC(=O)C1=C(C)N=C(C)N(CCC[C@@H](C)CN2CCC(C#N)(c3ccccc3)CC2)C1c1ccc(F)c(F)c1 (some centres undefined) | –
680 nM | 400 nM | 0.4 nM | > 4000 | COCC1=C(C(=O)OC)C(c2ccc(F)c(F)c2)N(CCCCCN2CCC(C#N)(c3ccccc3)CC2)C(C)=N1 (centres undefined) | –
79 nM | 34 nM | 0.5 nM | > 100 | COC(=O)C1=C(C)N=C(C)N(CCCCCN2CCN(c3ccccc3C(=O)OC)CC2)C1c1ccc(F)c(F)c1 (centres undefined) | –
180 nM | 100 nM | 0.4 nM | – | COC(=O)C1=C(C)N=C(C)N(CCCCCN2CCC(c3ccccc3)(c3ccccc3)CC2)C1c1ccc(F)c(F)c1 (centres undefined) | Ki [14]: 110 nM; Ki [15]: 0.33 nM; Ki [16]: 0.97 nM; Kb [11]: 60 nM
580 nM | 240 nM | 0.6 nM | – | COC(=O)C1=C(C)N=C(C)N(CCCCCN2CCN(c3ccccc3C(N)=O)CC2)C1c1ccc(F)c(F)c1 (centres undefined) | AUC [2]: 4 uM min l-1; AUC [4]: 5 uM min l-1; half-life [5]: 4 h; half-life [6]: 2.1 h; bioavailability [17]: < 10%; bioavailability [8]: 21%; Kb [11]: 7 nM
65 nM | 67 nM | 0.4 nM | < 100 | COC(=O)C1=C(C)N=C(C)N(CCCCCN2CCN(c3ccccc3OC)CC2)C1c1ccc(F)c(F)c1 (centres undefined) | –
1100 nM | 480 nM | 1.2 nM | > 120 | COC(=O)C1=C(C)N=C(C)N(CCC[C@H](C)CN2CCC(C#N)(c3ccccc3)CC2)C1c1ccc(F)c(F)c1 (some centres undefined) | –
120 nM | 140 nM | 0.3 nM | > 100 | COC(=O)C1=C(C)N=C(C)N(CCCCCN2CCC(c3ccccc3OC)CC2)C1c1ccc(F)c(F)c1 (centres undefined) | –
1100 nM | 490 nM | 1 nM | > 300 | COC(=O)C1=C(C)N=C(C)N(CCCCCN2CCC(C#N)(c3ccccc3)CC2)C1c1ccc(F)c(F)c1 (centres undefined) | –
480 nM | 310 nM | 0.4 nM | > 700 | COCC1=NC(C)=C(C(=O)OC)C(c2ccc(F)c(F)c2)N1CCCCCN1CCC(C#N)(c2ccccc2)CC1 (centres undefined) | –
1100 nM | 500 nM | 1.1 nM | – | COC(=O)C1=C(C)N=C(C)N(CCCCCN2CCC(c3ccccc3C(F)(F)F)CC2)C1c1ccc(F)c(F)c1 (centres undefined) | Selectivity [18]: < 100

— ChEMBL document CHEMBL1132111, “Design and synthesis of novel alpha(1)(a) adrenoceptor-selective antagonists. 4. Structure-activity relationship in the dihydropyrimidine series” (J Med Chem, 1999)
